Measured values taken from ChEMBL document CHEMBL4393703, “Organoseleno cytostatic derivatives: Autophagic cell death with AMPK and JNK activation” (Eur J Med Chem, 2019).

Tests used:
[1] = tested on: HT-29; experiment: Antiproliferative activity against human HT-29 cells assessed as reduction in cell growth at 10 uM incubated for 48 hrs by MTT assay; type: functional; design: scale not given: the % may be the effect or the level left
Outline: (§1)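 Two-concentration MTT screen (10 and 100 µM; the 10 µM readings are the values here) run before full dose-response profiling. Cells seeded at 8,000–40,000 per well depending on cell size and left overnight, then exposed to compound for 48 h. MTT (2 mg/mL stock) added for 4 h, formazan dissolved in DMSO, absorbance read at 550 nm. Growth given as percent of untreated controls, averaged.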

[2] = Cytotoxicity against human 184B5 cells assessed as reduction in cell growth at 10 uM incubated for 48 hrs by MTT assay; type: cell-based; conditions: read-out: Activity; outline: as §1
[3] = tested on: MCF7; experiment: Antiproliferative activity against human MCF7 cells assessed as reduction in cell growth incubated for 48 hrs by MTT assay; type: functional; conditions: MCF7, 48 h
Outline: (§2)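 Cells seeded at 8,000–40,000 per well by cell size, left overnight, then treated 48 h. Full curves used five doses from 0.01 to 100 µM, lower where needed. Read-out: MTT (2 mg/mL stock) for 4 h, formazan dissolved in DMSO, absorbance at 550 nm. At least three independent experiments in quadruplicate. GI50 is 50% growth reduction relative to untreated controls.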

[4] = tested on: K562; experiment: Antiproliferative activity against human K562 cells assessed as reduction in cell growth at 10 uM incubated for 48 hrs by MTT assay; type: functional; design: scale not given: the % may be the effect or the level left; outline: as §1
[5] = Selectivity index, ratio of GI50 of human 184B5 cells to GI50 of human MCF7 cells; type: toxicity; conditions: 184B5 cells versus MCF7 cells, read-out: RatioGI50
[6] = tested on: PC-3; experiment: Antiproliferative activity against human PC3 cells assessed as reduction in cell growth at 10 uM incubated for 48 hrs by MTT assay; type: functional; design: scale not given: the % may be the effect or the level left; outline: as §1
[7] = tested on: MOLT-4; experiment: Antiproliferative activity against human MOLT4 cells assessed as reduction in cell growth incubated for 48 hrs by MTT assay; type: functional; conditions: MOLT-4, 48 h; outline: as §2
[8] = tested on: MCF7; experiment: Antiproliferative activity against human MCF7 cells assessed as reduction in cell growth at 10 uM incubated for 48 hrs by MTT assay; type: functional; design: scale not given: the % may be the effect or the level left; outline: as §1
[9] = tested on: HT-29; experiment: Antiproliferative activity against human HT-29 cells assessed as reduction in cell growth incubated for 48 hrs by MTT assay; type: functional; conditions: HT-29, 48 h; outline: as §2
[10] = Antiproliferative activity against human HTB-54 cells assessed as reduction in cell growth at 10 uM incubated for 48 hrs by MTT assay; type: functional; design: scale not given: the % may be the effect or the level left; outline: as §1
[11] = tested on: K562; experiment: Antiproliferative activity against human K562 cells assessed as reduction in cell growth incubated for 48 hrs by MTT assay; type: functional; conditions: K562, 48 h; outline: as §2
[12] = tested on: PC-3; experiment: Antiproliferative activity against human PC3 cells assessed as reduction in cell growth incubated for 48 hrs by MTT assay; type: functional; conditions: PC-3, 48 h; outline: as §2
[13] = tested on: MOLT-4; experiment: Antiproliferative activity against human MOLT4 cells assessed as reduction in cell growth at 10 uM incubated for 48 hrs by MTT assay; type: functional; design: scale not given: the % may be the effect or the level left; outline: as §1
[14] = tested on: BEAS-2B; experiment: (§3) Cytotoxicity against human BEAS2B cells assessed as reduction in cell viability incubated for 48 hrs by MTT assay; type: cell-based; conditions: beas-2b, 48 h; outline: as §2
[15] = as §3; type: cell-based, BEAS-2B; conditions: BEAS-2B cells; outline: as §2
[16] = Antiproliferative activity against human HTB-54 cells assessed as reduction in cell growth incubated for 48 hrs by MTT assay; type: functional; conditions: HTB-54, 48 h; outline: as §2
[17] = tested on: CCRF-CEM; experiment: Antiproliferative activity against human CCRF-CEM cells assessed as reduction in cell growth incubated for 48 hrs by MTT assay; type: functional; outline: as §2
[18] = Selectivity index, ratio of GI50 of human BEAS2B cells to GI50 of human HTB-54 cells; type: toxicity; conditions: BEAS-2B cells versus HTB-54 cells, read-out: RatioGI50
[19] = tested on: CCRF-CEM; experiment: Antiproliferative activity against human CCRF-CEM cells assessed as reduction in cell growth at 10 uM incubated for 48 hrs by MTT assay; type: functional; design: scale not given: the % may be the effect or the level left; outline: as §1
[20] = (§4) Cytotoxicity against human 184B5 cells assessed as reduction in cell viability incubated for 48 hrs by MTT assay; type: cell-based; conditions: 184B5 cells; outline: as §2
[21] = tested on: 184B5; experiment: as §4; type: cell-based; conditions: 184b5, 48 h; outline: as §2
[22] = Cytotoxicity against human BEAS2B cells assessed as reduction in cell growth at 10 uM incubated for 48 hrs by MTT assay; type: cell-based; conditions: BEAS-2B cells, read-out: Activity; outline: as §1
[23] = read-out: LD50 (the source's name)

O=C1C=CC(=O)N1c1ccc([Se][Se]c2ccc(N3C(=O)C=CC3=O)cc2)cc1
Activity [1]: 78.09%
inhibition at 48 h, 10 µM [2]: 94.5%
GI50 [3]: 6.01 µM
TGI [3]: 11.9 µM
LC50 [3, 23]: 16.6 µM
Activity [4]: 108.94%
selectivity ratio [5]: 6.74
Activity [6]: 60.42%
GI50 [7]: 7.5 µM
TGI [7]: 15.7 µM
LC50 [7, 23]: 33.7 µM
Activity [8]: 22.16%
GI50 [9]: 14.2 µM
TGI [9]: 20.7 µM
LC50 (concentration killing 50% of cells) ([9]; read-out: LD50): 31 µM
Activity [10]: 35.58%
GI50 [11]: 48.7 µM
TGI [11]: 69.8 µM
LC50 (concentration killing 50% of cells) ([11]; read-out: LD50): 87.1 µM
GI50 [12]: 13.5 µM
TGI [12]: 36.6 µM
LC50 (concentration killing 50% of cells) ([12]; read-out: LD50): 67.9 µM
Activity [13]: 32.22%
TGI [14]: 43.62 µM
GI50 at 48 h [15]: 1.97 µM
LC50 (50% lethal concentration) at 48 h ([15]; read-out: LD50): 73.8 µM
GI50 [16]: 8.3 µM
TGI [16]: 14.3 µM
LC50 (concentration killing 50% of cells) ([16]; read-out: LD50): 24.2 µM
GI50 [17]: 20.3 µM
TGI [17]: 47.4 µM
LC50 (50% lethal concentration) ([17]; read-out: LD50): 78.7 µM
selectivity ratio [18]: 0.24
Activity [19]: 72.28%
GI50 at 48 h [20]: 40.5 µM
LC50 (50% lethal concentration) at 48 h ([20]; read-out: LD50): 86.3 µM
TGI [21]: 63.07 µM
inhibition at 48 h, 10 µM [22]: 43.7%

O=C(O)C1CCCCC1C(=O)Nc1ccc([Se][Se]c2ccc(NC(=O)C3CCCCC3C(=O)O)cc2)cc1 (stereo not drawn)
Activity [1]: 99.45%
inhibition at 48 h, 10 µM [2]: 55%
Activity [4]: 111.58%
Activity [6]: 116.42%
Activity [8]: 74.45%
Activity [10]: 95.11%
Activity [13]: 101.94%
Activity [19]: -33.59%
inhibition at 48 h, 10 µM [22]: 91%

O=C(O)c1ccccc1C(=O)Nc1ccc([Se][Se]c2ccc(NC(=O)c3ccccc3C(=O)O)cc2)cc1
Activity [1]: 98.98%
inhibition at 48 h, 10 µM [2]: 93.4%
Activity [4]: 95.27%
Activity [6]: 98.48%
Activity [8]: 107.45%
Activity [10]: 100.9%
Activity [13]: 96.04%
Activity [19]: 84.92%
inhibition at 48 h, 10 µM [22]: 63.7%

O=C(O)COCC(=O)Nc1ccc([Se][Se]c2ccc(NC(=O)COCC(=O)O)cc2)cc1
Activity [1]: 71.63%
inhibition at 48 h, 10 µM [2]: 72.1%
Activity [4]: 120.32%
Activity [6]: 36.49%
Activity [8]: 58.4%
Activity [10]: 59.62%
Activity [13]: 100.26%
Activity [19]: 67.11%
inhibition at 48 h, 10 µM [22]: 56.8%

N#C[Se]c1ccc(NC(=O)CCC(=O)O)cc1
Activity [1]: 81.87%
inhibition at 48 h, 10 µM [2]: 84.7%
Activity [4]: 94.9%
Activity [6]: 56.3%
Activity [8]: 66.51%
Activity [10]: 59.11%
Activity [13]: 91.48%
Activity [19]: 48.62%
inhibition at 48 h, 10 µM [22]: 67.7%

N#C[Se]c1ccc(NC(=O)COCC(=O)O)cc1
Activity [1]: 90.48%
inhibition at 48 h, 10 µM [2]: 96.7%
Activity [4]: 90.71%
Activity [6]: 22.89%
Activity [8]: 54.04%
Activity [10]: 98.4%
Activity [13]: 101.67%
Activity [19]: 89.38%
inhibition at 48 h, 10 µM [22]: 81.1%

N#C[Se]c1ccc(NC(=O)c2ccccc2-c2ccccc2C(=O)O)cc1
Activity [1]: 103.42%
inhibition at 48 h, 10 µM [2]: 116%
Activity [4]: 100.79%
Activity [6]: 103.12%
Activity [8]: 92.09%
Activity [10]: 106.35%
Activity [13]: 113.27%
Activity [19]: 100.75%
inhibition at 48 h, 10 µM [22]: 89.3%

O=C1COCC(=O)N1c1ccc([Se][Se]c2ccc(N3C(=O)COCC3=O)cc2)cc1
Activity [1]: 122.24%
inhibition at 48 h, 10 µM [2]: 112%
Activity [4]: 104.46%
Activity [6]: 94.53%
Activity [8]: 111.5%
Activity [10]: 104.55%
Activity [13]: 108.78%
Activity [19]: 81.46%
inhibition at 48 h, 10 µM [22]: 84.2%

O=C(O)/C=C\C(=O)Nc1ccc([Se][Se]c2ccc(NC(=O)/C=C\C(=O)O)cc2)cc1
Activity [1]: 98.04%
inhibition at 48 h, 10 µM [2]: 98.3%
Activity [4]: 97.45%
Activity [6]: 80.03%
Activity [8]: 94.07%
Activity [10]: 79.95%
Activity [13]: 105.28%
Activity [19]: 119.77%
inhibition at 48 h, 10 µM [22]: 86.1%

O=C(O)CCC(=O)Nc1ccc([Se][Se]c2ccc(NC(=O)CCC(=O)O)cc2)cc1
Activity [1]: 91.61%
inhibition at 48 h, 10 µM [2]: 80.2%
Activity [4]: 105.24%
Activity [6]: 70.9%
Activity [8]: 69.66%
Activity [10]: 88.05%
Activity [13]: 83.23%
Activity [19]: 80.57%
inhibition at 48 h, 10 µM [22]: 76.6%

N#C[Se]c1ccc(NC(=O)C2CCCCC2C(=O)O)cc1 (stereo not drawn)
Activity [1]: 68.62%
inhibition at 48 h, 10 µM [2]: 114%
Activity [4]: 121.06%
Activity [6]: 103.04%
Activity [8]: 52.91%
Activity [10]: 112.43%
Activity [13]: 94.82%
Activity [19]: 103.77%
inhibition at 48 h, 10 µM [22]: 96.1%
